“Also recorded” adds a separate entry of the source.
How the values were obtained:
[1] = system: biotinylated HIV-1 FSS RNA; assay: SPR binding kinetics, RNA immobilized on streptavidin-coated CM5 chip; settings: 1X PBS, 5 mM MgCl2, 0.005 % Tween-20, 1:1 global fit to six sensorgrams
[2] = target: unrelated RNA hairpin (entry 10); assay: Fluorescence titration, Table 1 entry 10; assay type: binding
In short: (§1)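 5′-Cy3-labelled oligonucleotide (400 or 500 nM) in 1X PBS pH 7.2 was heated to 65 °C for 4 min, MgCl2 was added, and the sample was cooled slowly to RT. Test compound was titrated in (100 nM–10 μM), with ≥10 min equilibration per addition. Excitation was 550 nm and emission was read at 564.1 nm. Dilution-corrected ΔFU was fit to a 1-site ligand-depletion model, with ≥2 titrations.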

[3] = system: HIV-1 FSS with multiple mutations in the loop region (entry 8); assay: Fluorescence titration, Table 1 entry 8; assay type: binding; settings: entry 8, multiple mutations in the loop region
[4] = target: unrelated RNA hairpin (entry 10); settings: Table 1 entry 10; compound immobilized on chip; previously reported; cited from earlier work
[5] = target: unrelated RNA hairpin (entry 11); assay: Fluorescence titration, Table 1 entry 11; assay type: binding
In short: as §1

[6] = target: DNA homolog of the HIV-1 FSS (entry 9); assay: Fluorescence titration, Table 1 entry 9; assay type: binding
In short: as §1

[7] = system: HIV-1 FSS with single mutation in the loop region (entry 7); assay: Fluorescence titration, Table 1 entry 7; assay type: binding; settings: entry 7, single mutation in the loop region
[8] = target: HIV-1 FSS RNA (upper stem-loop of the HIV-1 frameshift-stimulating RNA); assay: Fluorescence titration of compound into 5′-Cy3-labeled RNA; assay type: binding, HIV-1 (group M subtype D); settings: Table 2, average ± standard deviation of 3 replicate titrations

Row | Compound | Association rate (kon) [1] | Dissociation rate (koff) [1] | Binding constant (KD), Solution [2] | reduction in the binding relative to HIV-1 FSS [3] [fold] | Binding constant (KD), SPR [4] | Binding constant (KD), Solution [5] | Binding constant (KD), Solution [6] | reduction in the binding relative to HIV-1 FSS [7] [fold] | KD [8]
1 | NC[C@@H]1O[C@H](O[C@H]2[C@@H](O)[C@H](O[C@@H]3[C@@H](O)[C@H](N)C[C@H](N)[C@H]3O[C@H]3O[C@H](CN)[C@@H](O)[C@H](O)[C@H]3N)O[C@@H]2CO)[C@H](N)[C@@H](O)[C@@H]1O [Neomycin, neomycin, reference compound] | too rapid to determine accurately | too rapid to determine accurately |  |  |  |  |  |  | 
2 | (Cys-Pro-Phe)2 (disulfide) [Compound 1] | 1790 M⁻¹ s⁻¹ | 0.0141 s⁻¹ | No saturable binding | 4 | No binding | No saturable binding | No saturable binding | 2 | 
3 | (Cys-Pro-Phe)2 (disulfide) [Compound 5] |  |  |  |  |  |  |  |  | completely ablated binding; also recorded: No Binding
